Data reported in ChEMBL document CHEMBL2057191, “Synthesis, structure-activity relationship, and pharmacological studies of novel melanin-concentrating hormone receptor 1 antagonists 3-aminomethylquinolines: reducing human ether-a-go-go-related gene (hERG) associated liabilities” (J Med Chem, 2012).

What was measured:
[1] = molecular target: T1, Melanin-concentrating hormone receptor 1 (Homo sapiens, UniProt Q99705); experiment: Displacement of [125I]MCH from human MCHR1 expressed in CHO cells after 60 mins by liquid scintillation counting; assay type: cell-based
T1 sequence (Q99705 whole entry): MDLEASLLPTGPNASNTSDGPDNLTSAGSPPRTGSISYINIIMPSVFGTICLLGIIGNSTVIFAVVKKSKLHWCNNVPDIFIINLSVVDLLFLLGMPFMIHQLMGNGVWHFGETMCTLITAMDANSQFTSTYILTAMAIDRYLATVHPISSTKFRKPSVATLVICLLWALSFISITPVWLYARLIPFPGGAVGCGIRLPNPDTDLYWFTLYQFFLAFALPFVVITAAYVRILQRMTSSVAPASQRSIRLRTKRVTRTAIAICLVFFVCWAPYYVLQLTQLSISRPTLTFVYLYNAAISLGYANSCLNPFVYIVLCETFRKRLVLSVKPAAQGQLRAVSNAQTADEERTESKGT
In short: (§1)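 Membrane homogenates from CHO cells stably expressing human or rat MCHR1 in 25 mM Tris-HCl pH 7.5 with EDTA, BSA and protease inhibitors. Membrane protein 2 μg/mL (human) or 4 μg/mL (rat). Nonspecific binding defined with 0.3 μM MCH(1–19). Filter radioactivity counted. IC50 from one experiment in duplicate.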

[2] = molecular target: Melanin-concentrating hormone receptor 1 (Rattus norvegicus, UniProt P97639); experiment: Displacement of [125I]MCH from rat MCHR1 expressed in CHO cells after 60 mins by liquid scintillation counting; assay type: cell-based; in short: as §1
Melanin-concentrating hormone receptor 1 (Rattus norvegicus, UniProt P97639), sequence (P97639 whole entry): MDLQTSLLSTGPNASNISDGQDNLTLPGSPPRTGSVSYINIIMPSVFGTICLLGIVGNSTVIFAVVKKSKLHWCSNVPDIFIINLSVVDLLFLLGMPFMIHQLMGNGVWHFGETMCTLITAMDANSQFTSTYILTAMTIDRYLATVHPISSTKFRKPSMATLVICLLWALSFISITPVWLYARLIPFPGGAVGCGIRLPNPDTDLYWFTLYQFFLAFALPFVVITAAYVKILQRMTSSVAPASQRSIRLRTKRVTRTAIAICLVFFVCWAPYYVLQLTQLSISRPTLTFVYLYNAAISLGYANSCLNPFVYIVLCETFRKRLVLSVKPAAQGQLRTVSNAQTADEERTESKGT

[3] = molecular target: T1, Melanin-concentrating hormone receptor 1; experiment: Antagonist activity at human MCHR1 expressed in CHO cells assessed as inhibition of MCH-stimulated arachidonic acid release after 45 mins by liquid scintillation counting; assay type: functional, cell-based
[4] = molecular target: Voltage-gated inwardly rectifying potassium channel KCNH2 (Homo sapiens, UniProt Q12809); experiment: Inhibition of human ERG expressed in HMZ/CHO.8B4 cells assessed as inhibition of Rb+ efflux at 30 uM after 30 mins by flame atomic absorption spectrometer analysis relative to astemizole; assay type: cell-based; details: 0.5 h
Voltage-gated inwardly rectifying potassium channel KCNH2, sequence (Q12809 whole entry): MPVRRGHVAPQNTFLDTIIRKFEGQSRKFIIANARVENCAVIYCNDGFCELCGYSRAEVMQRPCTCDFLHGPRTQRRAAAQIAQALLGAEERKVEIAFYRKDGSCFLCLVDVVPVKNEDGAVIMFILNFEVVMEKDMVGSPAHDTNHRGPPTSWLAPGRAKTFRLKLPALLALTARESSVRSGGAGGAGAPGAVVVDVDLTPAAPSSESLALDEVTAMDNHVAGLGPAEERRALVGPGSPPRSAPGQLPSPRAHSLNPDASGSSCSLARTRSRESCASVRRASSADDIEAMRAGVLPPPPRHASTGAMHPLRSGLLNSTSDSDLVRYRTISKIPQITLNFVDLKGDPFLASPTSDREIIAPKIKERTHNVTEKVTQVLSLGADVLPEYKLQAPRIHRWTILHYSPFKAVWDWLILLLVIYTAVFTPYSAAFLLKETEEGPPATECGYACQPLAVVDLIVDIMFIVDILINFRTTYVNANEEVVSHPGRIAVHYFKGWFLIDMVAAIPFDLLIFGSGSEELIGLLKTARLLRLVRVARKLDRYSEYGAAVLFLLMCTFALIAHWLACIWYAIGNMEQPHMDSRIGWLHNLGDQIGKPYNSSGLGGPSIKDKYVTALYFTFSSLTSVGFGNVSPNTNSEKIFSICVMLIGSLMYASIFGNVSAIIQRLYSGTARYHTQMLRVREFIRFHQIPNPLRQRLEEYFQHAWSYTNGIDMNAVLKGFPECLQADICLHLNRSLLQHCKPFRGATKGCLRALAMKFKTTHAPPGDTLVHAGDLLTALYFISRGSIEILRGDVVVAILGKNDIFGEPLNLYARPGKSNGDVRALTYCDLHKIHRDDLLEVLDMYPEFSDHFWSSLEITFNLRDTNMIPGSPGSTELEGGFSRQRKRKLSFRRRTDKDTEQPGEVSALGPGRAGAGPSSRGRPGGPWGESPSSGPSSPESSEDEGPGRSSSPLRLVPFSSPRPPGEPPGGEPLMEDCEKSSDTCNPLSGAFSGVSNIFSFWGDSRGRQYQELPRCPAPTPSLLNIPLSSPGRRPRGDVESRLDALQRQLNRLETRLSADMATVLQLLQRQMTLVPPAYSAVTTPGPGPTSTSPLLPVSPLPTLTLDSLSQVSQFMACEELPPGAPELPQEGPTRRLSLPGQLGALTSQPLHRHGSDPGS
In short: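 HMZ/CHO.8B4 cells stably expressing hERG, 4 × 10⁴ cells/well, 24 h on collagen, Rb-loaded 3 h at 37 °C (5.4 mM RbCl, pH 7.4). Compound added for 30 min (n = 7), then 5 min stimulation with 50 mM KCl. Supernatant and lysate Rb⁺ read by flame atomic absorption. Fractional efflux normalized to background and maximum; astemizole as 0, vehicle as 1.0.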

[5] = Lipophilicity, log D of the compound at pH 7.4; assay type: physicochemical; details: buffer
hERG (KCNH2) = hERG (KCNH2) (Homo sapiens, UniProt Q12809); experiment: Inhibition of human ERG expressed in HMZ/CHO.8B4 cells at 10 uM by patch clamp assay; assay type: cell-based; details: HMZ/CHO.8B4 cells expressing human ERG
hERG (KCNH2), sequence (Q12809 whole entry): as above

[6] = Bioavailability in Sprague-Dawley rat; assay type: ADME, organism-based; details: in vivo
[7] = Total clearance in Sprague-Dawley rat plasma at 1 mg/kg, iv; assay type: ADME, organism-based; design: dose 1 mg/kg, route intravenous
In short: (§2)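 Male Sprague-Dawley rats, 8 weeks old, given intravenous dose.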

[8] = Volume of distribution at steady state in Sprague-Dawley rat at 1 mg/kg, iv; assay type: ADME, organism-based; design: dose 1 mg/kg, route intravenous; details: in vivo, read-out: Vdss; in short: as §2
[9] = Cmax in Sprague-Dawley rat plasma at 3 mg/kg, po; assay type: ADME, organism-based; design: dose 3 mg/kg, route oral
In short: (§3)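 Male Sprague-Dawley rats, 8 weeks old, given oral dose.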

[10] = Tmax in Sprague-Dawley rat at 3 mg/kg, po; assay type: ADME, organism-based; design: dose 3 mg/kg, route oral; details: in vivo; in short: as §3
[11] = AUC (0 to 24 hrs) in Sprague-Dawley rat at 3 mg/kg, po; assay type: ADME, organism-based; design: time < 24 hr, dose 3 mg/kg, route oral; details: plasma; in short: as §3
Rattus norvegicus = experiment: Antiobesity activity in po dosed diet induced obese F344 rat model assessed as inhibition of food intake administered qd for 2 days; assay type: functional, organism-based
In short: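 Male F344/Jcl rats, 32 weeks old, on high-fat diet from 5 weeks of age, housed singly on a 7:00–19:00 light cycle, habituated to oral water dosing, grouped by food intake and body weight (n = 6). Dosed orally at 1, 3, 5 or 10 mg/kg in 0.5% methylcellulose (2 mL/kg) at 5:00 p.m. on days 0 and 1. Cumulative intake on days 1 and 2 expressed as ratio to vehicle group; Williams test.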

IC50 [1] [nM] | IC50 [2] [nM] | IC50 [3] [nM] | logD [5] | SMILES | Ratio [4] | inhibition at 10 µM (hERG (KCNH2)) [%] | other results
2 | 5.6 | 3.4 | 3.91 | Cc1c(NC(=O)c2ccc(OCC3CC3)cc2)ccc2cc(C(C)N3CCCCCC3)cnc12 (racemic) | 0.73 |  | 
1.5 | 2.7 | 6.4 | 2.67 | Cc1c(NC(=O)c2ccc(OCC3CC3)cc2)ccc2cc(C(C)NCC(C)(C)O)cnc12 (racemic) |  | 63.3 | 
1.7 | 4.2 | 6.4 | 3 | Cc1c(NC(=O)c2ccc(OCC3CC3)cc2)ccc2cc(C(C)N3CCCC3)cnc12 (racemic) | 1.02 |  | 
3.4 | 8 | 4 | 2.99 | Cc1c(NC(=O)c2ccc(OCC3CC3)cc2)ccc2cc([C@H](C)N3CCCC3)cnc12 | 0.85 |  | 
4.4 | 6.7 |  | 3.35 | Cc1c(NC(=O)c2ccc(OCC(C)C)cc2)ccc2cc(CN3CCCC3)cnc12 | 0.7 |  | 
 |  |  |  | CC(=O)NCCNC(C)c1cnc2c(C)c(NC(=O)c3ccc(OCC4CC4)cc3)ccc2c1 (racemic) |  | 29.3 | 
170 |  |  | 3.5 | CCCCCC(=O)c1ccc(C(=O)Nc2ccc3cc(CN4CCCC4)cnc3c2C)cc1 | 0.48 |  | 
 |  |  |  | CC(=O)NCCN[C@@H](C)c1cnc2c(C)c(NC(=O)c3ccc(OCC4CC4)cc3)ccc2c1 |  | 33.3 | 
 |  |  |  | Cc1c(NC(=O)c2ccc(OCC3CC3)cc2)ccc2cc(C(C)NCCO)cnc12 (racemic) |  | 84.8 | 
1.8 | 1.6 | 4.3 | 2.77 | Cc1c(NC(=O)c2ccc(OCC3CC3)cc2)ccc2cc(CN3CCCC3)cnc12 | 0.9 |  | 
2.5 | 6.7 |  |  | Cc1c(NC(=O)c2ccc(OCC3CC3)cc2)ccc2cc(CN3CCCC3C)cnc12 (racemic) |  |  | 
 |  |  |  | CC(=O)NCCN[C@H](C)c1cnc2c(C)c(NC(=O)c3ccc(OCC4CC4)cc3)ccc2c1 |  | 33.2 | bioavailability [6]: 43%; clearance [7]: 11.5 mL/min/kg; Vd [8]: 1.21 L/kg; Cmax [9]: 274 ng/mL; Tmax [10]: 4 h; AUC(0-t) at 24 h [11]: 1940 ng·h/mL; inhibition (Rattus norvegicus): Dose-dependent effect
 |  |  |  | Cc1c(NC(=O)c2ccc(OCC3CC3)cc2)ccc2cc(C(C)N3CC[C@H](O)C3)cnc12 (mixture of isomers) |  | 58.4 | 
1.1 | 1.9 | 2.9 | 2.99 | Cc1c(NC(=O)c2ccc(OCC3CC3)cc2)ccc2cc([C@@H](C)N3CCCC3)cnc12 | 1.11 | 88.1 | 
 | 1 |  | 2.77 | Cc1c(NC(=O)c2ccc(-c3ccc(F)cc3)cc2)ccc2cc(CN3CCCC3)cnc12 | 0.17 | 93.8 | 
